Active and inactive are the calls of the source. The calls are words filed in the database; no cut-off is given here.
Assays:
[1] = system: NCI-H460; assay: Induction of XBP-1 protein expression level in human NCI-H460 cells after 6 hrs by Western blot analysis; assay type: functional, cell-based
Method in brief: (§1)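 H460 cells exposed to 20 μM for varying times, or to a range of concentrations for 6 h. ATF-4 and XBP-1 protein measured by Western blot with actin as loading control.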

[2] = molecular target: Transcription factor Jun (Homo sapiens) (UniProt P05412); assay: Induction of c-Jun phosphorylation in human NCI-H460 cells at 20 uM by Western blot analysis; assay type: cell-based; settings: TDE = time-dependent effect
Transcription factor Jun (Homo sapiens), sequence (P05412 whole entry): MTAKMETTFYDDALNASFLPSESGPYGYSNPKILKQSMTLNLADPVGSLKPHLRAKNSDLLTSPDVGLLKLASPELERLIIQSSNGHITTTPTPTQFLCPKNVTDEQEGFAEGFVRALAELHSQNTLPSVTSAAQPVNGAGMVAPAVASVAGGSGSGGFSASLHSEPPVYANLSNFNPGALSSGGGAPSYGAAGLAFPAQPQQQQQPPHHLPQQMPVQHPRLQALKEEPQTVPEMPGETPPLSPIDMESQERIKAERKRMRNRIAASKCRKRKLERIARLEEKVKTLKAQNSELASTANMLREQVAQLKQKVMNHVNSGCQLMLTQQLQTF
Method in brief: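 H460 cells in RPMI 1640 with 5% FBS, treated at 20 μM for 12 h. Lysates in Tris-HCl pH 7.4, NP40, SDS buffer with protease/phosphatase inhibitors. p-c-Jun examined by Western blot with HRP secondary and chemiluminescence, actin as equal-loading control.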

[3] = system: NCI-H460; assay: Induction of GRP78 mRNA expression in human NCI-H460 cells at 5 to 20 uM after 3 hrs by real time quantitative PCR analysis; assay type: functional, cell-based
Method in brief: (§2)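 H460 cells treated across a concentration range for 3 h. GRP78 mRNA quantified by RT-qPCR, normalized to β-actin and expressed as percent of vehicle.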

[4] = system: NCI-H460; assay: Induction of apoptosis in human NCI-H460 cells assessed as activation of caspase 9 activation at 20 uM after 24 hrs by Western blot analysis; assay type: functional, cell-based
[5] = system: NCI-H460; assay: Induction of apoptosis in human NCI-H460 cells assessed as non-viable necrotic cells at 20 uM after 6 hrs by annexinV-propidium iodide staining based flow cytometric analysis relative to control; assay type: functional
Method in brief: (§3)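 H460 cells plated for 6 h, then treated with 5, 10 or 20 μM. Cells washed, trypsin-EDTA detached and resuspended in PBS, then stained with annexin V and propidium iodide plus RNase and 0.1% Triton X-100 for 30 min at 37 °C before flow cytometry. Figure legend gives 6 h incubation.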

[6] = system: NCI-H460; assay: Induction of apoptosis in human NCI-H460 cells assessed as late apoptotic cells at 20 uM after 6 hrs by annexinV-propidium iodide staining based flow cytometric analysis relative to control; assay type: functional; method in brief: as §3
[7] = system: NCI-H460; assay: Induction of apoptosis in human NCI-H460 cells assessed as non-viable necrotic cells at 5 uM after 6 hrs by annexinV-propidium iodide staining based flow cytometric analysis relative to control; assay type: functional; method in brief: as §3
[8] = system: NCI-H460; assay: Induction of apoptosis in human NCI-H460 cells assessed as viable cells at 20 uM after 6 hrs by annexinV-propidium iodide staining based flow cytometric analysis relative to control; assay type: functional; settings: NCI-H460, 6 h, read-out: Activity; method in brief: as §3
[9] = system: NCI-H460; assay: Induction of ATF-4 protein expression level in human NCI-H460 cells after 6 hrs by Western blot analysis; assay type: functional, cell-based; method in brief: as §1
[10] = system: NCI-H460; assay: Cytotoxicity against human NCI-H460 cells assessed as cell viability at 20 uM after 24 hrs by CellTiter-Glo analysis; assay type: functional; settings: NCI-H460, 24 h, read-out: Activity
Method in brief: (§4)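 H460 cells (5 × 10^3/well) seeded overnight, then given fresh medium containing compound from DMSO stock (final 5, 10, 20 μM; 2.5–30 μM in the figure) for 24 h. Viability measured with CellTiter-Glo and expressed as percent of vehicle-treated cells; Student's t test.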

[11] = system: NCI-H460; assay: Induction of apoptosis in human NCI-H460 cells assessed as viable cells at 10 uM after 6 hrs by annexinV-propidium iodide staining based flow cytometric analysis relative to control; assay type: functional; settings: NCI-H460, 6 h, read-out: Activity; method in brief: as §3
[12] = system: NCI-H460; assay: Induction of CHOP protein expression in human NCI-H460 cells after 6 to 24 hrs by Western blot analysis; assay type: functional, cell-based
Method in brief: (§5)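 H460 cells treated for 6–24 h, or across a range of concentrations. CHOP protein measured by Western blot, densitometry expressed as percent of control; Student's t test.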

[13] = system: NCI-H460; assay: Induction of CHOP protein expression in human NCI-H460 cells at 20 uM after 6 to 24 hrs by Western blot analysis; assay type: functional, cell-based; method in brief: as §5
[14] = system: NCI-H460; assay: Decrease in CHOP protein expression in human NCI-H460 cells transfected with lentivirus carrying CHOP siRNA at 10 uM after 6 hrs by Western blot analysis
[15] = system: NCI-H460; assay: Antitumor activity against human NCI-H460 cells xenografted in ip dosed nude Balb/cA mouse assessed as decrease in tumor volume administered qd for 20 days; assay type: functional, organism-based
Method in brief: (§6)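 BALB/cA nu/nu female athymic mice bearing sc right-flank xenografts (3 × 10^6 H460 cells in PBS); once-daily ip dosing began on day 10, when tumors reached 100–300 mm3. Water-soluble liposome preparation in PBS at 10 or 50 mg/kg; controls received liposome vehicle in PBS. Volume = lw²/2; T/C read on day 22. Seven mice per group, mean ± SD; Student's t test.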

[16] = system: NCI-H460; assay: Induction of XBP-1 mRNA expression in human NCI-H460 cells after 3 hrs by real time quantitative PCR analysis
[17] = system: NCI-H460; assay: Antitumor activity against human NCI-H460 cells xenografted in nude Balb/cA mouse assessed as decrease in tumor volume at 10 mg/kg, ip qd for 20 days measured on day 22 relative to control; assay type: functional; design: scale not given: the % may be the effect or the level left; settings: route intraperitoneal; method in brief: as §6
[18] = system: NCI-H460; assay: Induction of apoptosis in human NCI-H460 cells assessed as early apoptotic cells at 10 uM after 6 hrs by annexinV-propidium iodide staining based flow cytometric analysis relative to control; assay type: functional; method in brief: as §3
[19] = system: NCI-H460; assay: Induction of GRP78 protein expression in human NCI-H460 cells at 5 to 20 uM after 3 hrs by Western blot analysis; assay type: functional, cell-based
Method in brief: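 H460 cells treated for 3 h; GRP78 protein detected by Western blot with actin as loading control.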

[20] = system: NCI-H460; assay: Induction of ATF-4 mRNA expression in human NCI-H460 cells after 3 hrs by real time quantitative PCR analysis
[21] = system: NCI-H460; assay: Cytotoxicity against human NCI-H460 cells assessed as reduction of cell viability at 5 to 30 uM after 24 hrs by CellTiter-Glo analysis; assay type: functional, cell-based; method in brief: as §4
[22] = system: NCI-H460; assay: Induction of apoptosis in human NCI-H460 cells at 5 to 30 uM after 24 hrs by flow cytometric analysis; assay type: functional, cell-based
[23] = system: NCI-H460; assay: Induction of apoptosis in human NCI-H460 cells assessed as morphological changes at 5 to 20 uM after 24 hrs by light microscopic analysis; assay type: functional, cell-based
Method in brief: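 H460 cells treated at 5, 10 or 20 μM for 24 h; morphology imaged by light microscope at 20× magnification.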

[24] = system: NCI-H460; assay: Induction of ATF-4 protein level in human NCI-H460 cells at 20 uM after 6 hrs by Western blot analysis
[25] = system: NCI-H460; assay: Induction of GRP78 mRNA expression in human NCI-H460 cells after 3 hrs by real time quantitative PCR analysis; assay type: functional, cell-based; method in brief: as §2
[26] = system: NCI-H460; assay: Induction of apoptosis in human NCI-H460 cells assessed as early apoptotic cells at 5 uM after 6 hrs by annexinV-propidium iodide staining based flow cytometric analysis relative to control; assay type: functional; method in brief: as §3

## COc1cccc(/C=C/C(=O)/C=C/c2cccc(OC)c2OC)c1OC
[1]
  Activity: Dose-dependent effect
[2]
  Activity: tde
[3]
  Activity: Active
[4]
  Activity: Active
[5]
  Activity: 1.48%
[6]
  Activity: 11.56%
[7]
  Activity: 0.55%
[8]
  viability at 20 µM: 57.3%
[9]
  Activity: Dose-dependent effect
[10]
  viability at 20 µM: 16%
[11]
  viability at 10 µM: 72.5%
[12]
  Activity: Dose-dependent effect
[13]
  Activity: Active
[14]
  Activity: inactive
[15]
  Activity: Dose-dependent effect
[16]
  Activity: Dose-dependent effect
[17]
  Activity: 75.8%
[18]
  Activity: 22.74%
[19]
  Activity: Active
[20]
  Activity: Dose-dependent effect
[21]
  Activity: Active
[22]
  Activity: Active
[23]
  Activity: Active
[24]
  Activity: Active
[25]
  Activity: Dose-dependent effect
[26]
  Activity: 7.44%
